MC4R antagonist: MC4R antagonists of cAMP signaling, primary screen, cell-based, TR-FRET, antagonist arm of biased-ligand search; AID 540295, 2011; MC4R-expressing cells, MTII-stimulated cAMP, LANCE TR-FRET; Melanocortin receptor 4 (Homo sapiens), P32245; inhibition, % at 6.5 µM; 360,000 tested, 0.48% active;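 active = inhibition above its plate's cutoff, the mean of tested wells on that plate plus 3 SD, cut at about 29% in these data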;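 also: 0% = Melanotan II alone and 100% = Melanotan II plus saturating MCL0020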
Target sequence (P32245 whole entry, looked up): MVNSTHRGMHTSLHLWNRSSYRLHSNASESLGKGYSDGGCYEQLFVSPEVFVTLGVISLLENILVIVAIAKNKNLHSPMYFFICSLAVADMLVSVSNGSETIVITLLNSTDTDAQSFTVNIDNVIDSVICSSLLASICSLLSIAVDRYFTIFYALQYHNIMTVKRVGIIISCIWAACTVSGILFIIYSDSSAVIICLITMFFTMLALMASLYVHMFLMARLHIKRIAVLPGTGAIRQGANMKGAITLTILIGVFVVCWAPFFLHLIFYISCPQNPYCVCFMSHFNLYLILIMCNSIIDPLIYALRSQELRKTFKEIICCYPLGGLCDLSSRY
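Material: U2OS-MC4R stable cell line | Reagent: Melanotan II challenge after compound preincubation | Doses: One concentration, 6.5 µM nominal | Incubation: 30-min compound preincubation, 1-h Melanotan II challenge, 1-h detection, room temperature | Signal: TR-FRET cAMP assay | Replicates: One well per compound, no replicates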
MC4R barr agon: MC4R agonists recruiting beta-arrestin, primary screen, cell-based, luminescence, agonist arm of biased-ligand search; U2OS MC4R beta-arrestin complementation; percent of melanotan II response, DMSO zero; activation, % at 8.9 µM; AID 540308, 2011; 360,000 tested, 0.98% active;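 active = activation above a per-plate cutoff, the mean activation of sample wells on that plate plus 3 SD, cut at about 8% in these data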
EBI2 block: EBI2 receptor antagonists, beta-arrestin recruitment, primary screen, cell-based, luminescence, 7a,25-OHC stimulation, uHTS; G-protein coupled receptor 183 (Homo sapiens), P32249; AID 651636, 2012; inhibition, % at 5 µM; 7a,25-OHC stimulated; 360,000 tested, 0.81% active; in the data active = inhibition above about 38%;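 also: enzyme fragment complementation signal reports receptor beta-arrestin coupling in cells; 0% = agonist plus DMSO wells and 100% = wells without agonist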
Granule exo inh: LAMP-1 surface exposure blockers, TALL-104 cells – cell-based, flow cytometry, MLPCN library, primary screen. TALL-104 LAMP-1 surface exposure; cells stimulated with thapsigargin and PMA. inhibition, % at 10 µM. 360,000 tested, 0.66% active. AID 651702, 2012;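 active = inhibition above about 55%, limit read from the data; inconclusive = no clear call, values can overlap the other calls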
Myeloid diff 2: induction of myeloid progenitor differentiation, primary screen, cell-based, flow cytometry, MLPCN library | ER-HoxA9 myeloid progenitors, lysozyme-GFP differentiation | 360,000 tested, 1% active | calls only at 10 µM;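 active = normalized GFP-positive differentiation at or above the plate's own cutoff, the solvent-only control mean plus 3 SD; inconclusive = no clear call, values can overlap the other calls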;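 also: cells exposed to compound for four days before flow analysis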
cAMP nonselect: nonselective cAMP signaling inhibitors, parental cells, counter-screen for MC4R biased antagonist project, cell-based, TR-FRET, U2OS, forskolin, triplicate. shares compounds with MC4R antagonist. LANCE TR-FRET. inhibition, % at 6.5 µM. 1,600 tested, 26% active. AID 602193, 2012;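 active = mean inhibition over triplicates above the low-control well mean plus 3 SD, set per campaign, cut at about 13% in these data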;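 also: signal is single emission at 671 nm which falls as cellular cAMP rises; 0% = forskolin-stimulated wells and 100% = buffer without forskolin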
MC4R antag conf: MC4R cAMP antagonists, retest, confirmation, cell-based, TR-FRET. shares compounds with MC4R antagonist. MC4R-expressing cells, MTII-stimulated cAMP. inhibition, % at 6.5 µM. 1,600 tested, 27% active; in the data active = inhibition above about 29%;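 also: 0% = agonist stimulated wells alone and 100% = agonist stimulated wells plus saturating reference antagonist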
* marks the source's active call; other numbers are inactive results; i = inactive; ? = inconclusive; nt = not tested or not shown; + = active, no number. Only some compounds are listed: those with a hit (about 3.7% of all), similar ones and a draw of the others.

SMILES	MC4R antagonist	MC4R barr agon	EBI2 block	Granule exo inh	Myeloid diff 2	cAMP nonselect	MC4R antag conf
O=C(COc1ccc(F)cc1)NCC1(N2CCCCC2)CCCCC1	-3	2	-5	-3	i	nt	nt
O=C(CN1CCCC1)N/N=C/c1ccc(-c2cccc(Cl)c2)o1	-8	-1	8	2	i	nt	nt
CCOC(=O)C1=CN(Cc2cccc(F)c2)S(=O)(=O)N(C)C1c1ccc2ccccc2c1 (centres undefined)	0	-1	13	1	i	nt	nt
O=C(Nc1nnc(-c2ccccc2)s1)c1cc(S(=O)(=O)N2CCOCC2)c(Cl)cc1Cl	32*	-2	27	1	i	11	26
Cc1cccc([C@@H]2[C@@H]3C(=O)N(Cc4ccccc4)C(=O)[C@@H]3[C@]3(Cc4ccc(Cl)cc4)C(=O)N(c4ccccc4)C(=O)N23)c1	2	1	10	3	i	nt	nt
CCOc1ccc(C2=Nn3c(nnc3-c3ccccc3OC)SC2)cc1	-21	-2	-12	3	?	nt	nt
Fc1ccc(-c2cc(C(F)(F)F)nc(N3CCCCC3)n2)cc1	14	1	5	1	i	nt	nt
COc1cc(OC)cc(C(=O)Nc2ccccc2-c2nnn(CC(=O)Nc3cc(C)on3)n2)c1	30*	8.8*	12	0	i	6	14
CC1=C(C(=O)N(C(C)C)C(C)C)CC(CC(=O)NCc2ccco2)C(=O)N1Cc1ccc(C(C)(C)C)cc1 (centres undefined)	nt	nt	4	3	i	nt	nt
Cn1c(=O)[nH]c(=O)c2c1nc(N1CCCCC1)n2CC(O)COc1ccc([N+](=O)[O-])cc1 (centres undefined)	5	1	-6	26	i	nt	nt
O=C(N/N=C/c1ccc(Cl)cc1)C1CC12CCC2 (centres undefined)	14	0	-1	-2	i	nt	nt
N#C/C(=C/c1ccc(-c2ccc([N+](=O)[O-])cc2)o1)C(=O)Nc1nc(-c2cccs2)cs1	7	-1	9	-2	i	nt	nt
COc1ccc(CCCNC(=O)C2(C)Cc3c(-c4ccc(NC(C)=O)cc4)ccnc3O2)cc1 (centres undefined)	34*	2	9	-5	i	3	3
COc1ccccc1CN1C[C@@H]2C[C@@H](C3=Cc4cccc(OC)c4OC3)N3CCC[C@@]23C1=O	33*	0	6	7	i	4	0
Cc1cc(SCC(=O)N/N=C/c2ccc(O)c(O)c2O)c(C)cc1Br	10	3	-5	8	+	nt	nt
N/C(=N\OC(=O)c1ccc(Cl)c([N+](=O)[O-])c1)c1ccccc1	44*	-1	32	6	i	22*	36*
Cc1c(-c2ccc(F)cc2)nc(N)c(C#N)c1-c1cccnc1	10	1	-2	1	i	nt	nt
COc1cc([N+](=O)[O-])cc(/C=N/NC(=O)Cn2nccc2C)c1O	29*	-2	4	4	i	-6	-14
O=C(COC(=O)CNC(=O)c1cccc(OC(F)F)c1)NCc1ccc2c(c1)OCO2	33*	-2	0	-1	i	20*	40*
COC(=O)C1CCN(C(=O)c2cc3c(=O)n4cccc(C)c4nc3n2Cc2ccccc2)CC1	30*	0	1	2	i	-3	-2
Fc1cccc(Cc2c(-c3ccco3)nc3c(Cl)cc(C(F)(F)F)cn23)c1	nt	nt	23	30	i	nt	nt
CCC1C(=NO)C(CC)C(c2ccccc2)NC1c1ccccc1 (centres undefined)	16	-2	36	5	i	nt	nt
CC(=O)c1sc(C(C)(C)C)cc1NC(=O)c1ccccc1C(=O)O	36*	-1	11	-5	i	32*	56*
CC1(C(=O)NS(=O)(=O)c2cccc(C#N)c2)CCN1C(=O)C1(c2ccccc2)CC1 (centres undefined)	16	-1	-3	-2	i	nt	nt
COc1ccccc1NS(=O)(=O)c1cccc(NC(=O)c2cc3ccccc3oc2=O)c1	29*	7	4	-6	i	-5	-11
SMILES	MC4R antagonist	MC4R barr agon	EBI2 block	Granule exo inh	Myeloid diff 2	cAMP nonselect	MC4R antag conf
COc1ccc(S(=O)(=O)NCc2ccco2)cc1N(C)S(=O)(=O)c1ccccc1	7	-1	3	20	i	nt	nt
CCCc1cc(=O)n2[nH]c(C)c(-c3ccc(OC)cc3)c2n1	-2	-2	-12	3	i	nt	nt
Cc1cccc(C(=O)NCC(=O)OCC(=O)c2ccc(Br)s2)c1	44*	1	-1	-3	i	33*	70*
CCOC(=O)CS(=O)(=O)c1nc(-c2ccc(F)cc2)cc(C(F)(F)F)n1	32*	-3	60*	96*	i	13	-1
COc1ccccc1-c1cc(SC)c(C#N)c(=O)o1	50*	-2	14	17	i	23*	38*
Cc1ccccc1NC(=S)N1CCC(NC(=O)c2ccco2)CC1	-4	-2	-11	0	i	nt	nt
COc1ccc(S(=O)(=O)N2CCN(Cc3cccc(F)c3)CC2)cc1	2	1	1	-7	i	nt	nt
CC(C(=O)c1ccccc1)[n+]1cccc(Br)c1 (centres undefined)	14	0	1	-7	i	nt	nt
CCOc1cc(C)nc(N2CCC(C(=O)NC3CC3)CC2)n1	4	1	-2	-3	i	nt	nt
Oc1ccc(-c2n[nH]c(C(F)(F)F)c2-c2ccccc2)c(O)c1	30*	3	-9	3	i	4	-3
CCCCNC(=O)CN(Cc1ccco1)S(=O)(=O)c1ccc(C(C)=O)cc1	10	-2	-3	13	i	nt	nt
CC1CC(Nc2ccccc2)c2ccccc2N1C(=O)c1ccncc1 (centres undefined)	34*	-1	4	0	i	3	5
O=C1/C(=C/c2ccc([N+](=O)[O-])cc2)C=C(c2ccccc2)N1c1ccc(O)cc1	32*	-1	61*	2	i	9	20
O=C1CCC(C(=O)N2CCCCCC2)CN1Cc1cccc(C(F)(F)F)c1 (centres undefined)	6	-1	-11	-7	i	nt	nt
CN(c1ccc(OCC(=O)OCC(=O)Nc2ccccc2)cc1)S(=O)(=O)c1cccs1	31*	-1	-12	-2	i	14*	37*
COc1ccc(C(=O)OCCN=C2NS(=O)(=O)c3ccccc32)cc1OC	30*	2	1	6	i	-1	-10
COCCNc1nc2c(c(=O)n(Cc3cccc(Cl)c3)c(=O)n2C)n1C	29*	-2	3	29	+	1	0
CC(=O)Nc1ccc(NC(=O)c2nc(S(=O)(=O)Cc3cccc(C)c3)ncc2Cl)cc1	43*	-6	12	-5	?	14*	28
COc1cccc(N(CC(=O)NCCSc2ccccc2)S(C)(=O)=O)c1	11	1	29	6	i	nt	nt
COC(=O)COc1ccc2cc(-c3ccc(OC)cc3)c(=O)oc2c1	39*	0	-7	5	i	26*	42*
